Assay outcomes (PubChem BioAssay)
MrgX1 allo act – positive allosteric modulators of MrgX1, primary screen, HEK293 cells, Fluo-4 calcium flux. 310,000 tested, 0.63% active. AID 588675, 2011. FDSS; hits give high values. B-score at 10 µM;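 active means plate-corrected calcium response at least 3 library SD above typical, normal starting fluorescence, not activating the receptor alone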;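 further: compound read alongside a low EC10 to EC30 dose of BAM8-22 agonist; peak minus trough fluorescence over baseline measured at the second addition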
Target sequence (Q96LB2 whole entry, looked up): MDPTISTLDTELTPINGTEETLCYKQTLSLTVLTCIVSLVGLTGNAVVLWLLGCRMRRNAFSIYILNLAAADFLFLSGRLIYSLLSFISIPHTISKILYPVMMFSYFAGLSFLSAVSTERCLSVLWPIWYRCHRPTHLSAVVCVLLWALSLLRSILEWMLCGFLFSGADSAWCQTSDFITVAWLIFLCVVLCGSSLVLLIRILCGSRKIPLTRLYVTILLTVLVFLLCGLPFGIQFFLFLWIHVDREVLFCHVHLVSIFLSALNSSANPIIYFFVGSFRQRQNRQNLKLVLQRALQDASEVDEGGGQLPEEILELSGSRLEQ
MrgX1 agonist – agonists of human MrgX1 receptor, primary screen, HEK293 cells, Fluo-4 calcium flux. B-score at 10 µM. Mas-related G-protein coupled receptor member X1 (Homo sapiens), Q96LB2. Fluo-4 calcium fluorescence, agonist mode; hits give high values. 310,000 tested, 0.44% active;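 active means calcium response B-score plate-corrected fluorescence ratio at least 3 library SD, with starting fluorescence B-score inside 5 SD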
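Assay system: stable human MrgX1 HEK293 cell line. Quantity: 15,000 cells per well. Schedule: cells plated overnight, dye loaded 0.5 h 37 °C, 0.5 h room temperature. Detection: Fluo-4 NW calcium-flux fluorescence, kinetic read. Read-out basis: peak-minus-minimum fluorescence over baseline, converted to B scores. Control set: positive and negative control wells on each plate.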
RGS4 act – RGS4 potentiators or activators, primary screen, cell-based, HEK293 M3R inducible RGS4, calcium flux. 310,000 tested, 0.92% active. carbachol calcium flux Fluo4; hits give low values. B-score at 10 µM;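 active means B-score of the integrated calcium signal more than 4 SD below the library mean, with starting fluorescence not abnormally high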;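 further: negative B-score means reduced calcium response which marks RGS4 activation or potentiation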
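Test system: HEK293 cells with stable M3R and inducible RGS4; also added: carbachol at ECmax as muscarinic agonist stimulus; schedule: dye loading 30 min 37 °C, buffer rest 30 min RT; technique: kinetic calcium fluorescence imaging with Fluo4-AM dye, 2 µM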
RGS4 block – RGS4 inhibitors, primary screen, cell-based, HEK293 M3R inducible RGS4, calcium flux; Regulator of G-protein signaling 4 (Homo sapiens), P49798; Fluo-4 calcium flux; hits give high values; triggered by carbachol at its EC20; B-score at 10 µM; 310,000 tested, 0.45% active; AID 463165, 2010;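 active means B-score, a plate-corrected calcium signal, over three deviations above library mean, with baseline fluorescence within five deviations of library mean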;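 further: RGS4 expression induced by doxycycline in cells with stable M3 receptor; B-score is computed from the integrated fluorescence ratio over baseline after carbachol; higher B-score means a larger calcium signal and so more RGS4 inhibition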
Target sequence (P49798 whole entry, looked up): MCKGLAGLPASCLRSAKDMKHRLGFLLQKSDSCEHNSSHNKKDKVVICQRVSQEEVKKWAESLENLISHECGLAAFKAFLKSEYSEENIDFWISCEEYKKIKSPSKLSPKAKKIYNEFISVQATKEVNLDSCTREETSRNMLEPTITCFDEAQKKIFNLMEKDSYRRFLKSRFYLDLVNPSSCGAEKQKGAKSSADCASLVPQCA
MrgX1 antagonist – antagonists of human MrgX1 receptor, primary screen, HEK293 cells, Fluo-4 calcium flux. B-score at 10 µM. BAM8-22 antagonism; hits give low values. Mas-related G-protein coupled receptor member X1 (Homo sapiens), Q96LB2. 310,000 tested, 1.3% active. AID 588676, 2011;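 active means calcium-response B-score plate-corrected more than 3 library SD below zero, starting fluorescence within 5 deviations, no agonist response on first addition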;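 further: peak minus trough fluorescence over baseline after final BAM8-22 challenge near maximal dose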
RGS4 block valid – enhanced carbachol calcium response, M3R/RGS4 cells, RGS4 inhibitor project, cell-based, validation screen, HEK293 M3R/RGS4, calcium flux; shares compounds with RGS4 block; carbachol calcium Fluo-4 fluorescence; carbachol added at its EC20; 0 = buffer wells, 100 = carbachol control; calcium response, % at 10 µM; 1,700 tested, 65% active; AID 492999, 2010;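 active means duplicate-averaged calcium response above the buffer-only control mean plus 5 SD of those controls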;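 further: integrated fluorescence ratio F max minus min over baseline F0; higher response in RGS4-induced cells means RGS4 inhibition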
RGS4 uninduced – carbachol calcium response in non-induced M3R cells, confirmation, counter-screen for RGS4 inhibitor project, cell-based, HEK293 M3R; activity (percent), % at 10 µM; 1,900 tested, 20% active; shares compounds with RGS4 block; carbachol calcium Fluo-4; submaximal (EC20) carbachol stimulus; buffer wells 0%, carbachol control wells 100%; call rule not given here;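 further: RGS4 induction absent so cells express M3R without RGS4; higher means more calcium signal and flags a non-specific hit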
RGS4 inh ctr2 – second RGS4 inhibitor counter-screen in uninduced cells lacking carbachol | shares compounds with RGS4 block | HEK293 M3R/RGS4 non-induced, Fluo-4 calcium, no carbachol; normalised: buffer wells 0%, carbachol wells 100% | calcium response (agonist-mode artifact), % at 10 µM | 1,900 tested, 22% active | AID 493001;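 active means duplicate-averaged calcium rise in uninduced cells above buffer wells' mean plus 5 SD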
The depositor's hits bear a star. Rows were chosen to be rich in hits. Some 3.5% of all compounds tested hit in one or more screens of this group.

What do the screens show for `CSc1nc(N)nc(-c2cccs2)c1C#N`?
MrgX1 allo act: inactive; MrgX1 agonist: inactive; RGS4 act: inactive; RGS4 block: inactive; MrgX1 antagonist: inactive

What do the screens show for `COc1ccc(-c2[nH]ncc2CN2CCN(C(=O)c3ccco3)CC2)cc1F`?
MrgX1 allo act: inactive; MrgX1 agonist: inactive; RGS4 act: inactive; RGS4 block: inactive; MrgX1 antagonist: inactive

Results for CCCNC(C)C(=O)Nc1ccccc1C (centres undefined) ?
MrgX1 allo act: inactive; MrgX1 agonist: inactive; RGS4 act: inactive; RGS4 block: 4.77*; MrgX1 antagonist: inactive; RGS4 block valid: 6.5%*; RGS4 uninduced: inactive; RGS4 inh ctr2: inactive

What do the screens show for `CCCCC1=CC2=C(c3ccco3)C(=O)C(C)(OC(=O)c3ccc(OC)cc3)C(=O)C2=CN1C(CO)CO` (centres undefined)?
MrgX1 allo act: inactive; MrgX1 agonist: inactive; RGS4 act: inactive; RGS4 block: inactive; MrgX1 antagonist: inactive

Results for Cc1ccc(NC(=O)CCn2c(=O)c3cccn3c3ccccc32)c(C)c1 ?
MrgX1 allo act: inactive; MrgX1 agonist: inactive; RGS4 act: inactive; RGS4 block: inactive; MrgX1 antagonist: inactive

Results for c1cc2c(cc1-c1cnc3n1CCC3)OCCO2 ?
MrgX1 allo act: inactive; MrgX1 agonist: inactive; RGS4 act: inactive; RGS4 block: inactive; MrgX1 antagonist: inactive

How did COc1ccc(OC)c(C2C=C(C34CC5CC(CC(C5)C3)C4)NC(=S)N2)c1 (centres undefined) do in these assays?
MrgX1 allo act: inactive; MrgX1 agonist: inactive; RGS4 act: inactive; RGS4 block: 8.81*; MrgX1 antagonist: inactive; RGS4 block valid: 14.5%*; RGS4 uninduced: inactive; RGS4 inh ctr2: inactive

Results for Oc1ccccc1N1CCN(c2ncnc3scc(-c4ccc(F)cc4)c23)CC1 ?
MrgX1 allo act: inactive; MrgX1 agonist: inactive; RGS4 act: inactive; RGS4 block: inactive; MrgX1 antagonist: inactive

How did Cc1ccc(-c2csc(NC(=O)c3ccco3)n2)cc1C do in these assays?
MrgX1 allo act: inactive; MrgX1 agonist: inactive; RGS4 act: inactive; RGS4 block: 24.9*; MrgX1 antagonist: inactive; RGS4 block valid: 56.0%*; RGS4 uninduced: 34.5%*; RGS4 inh ctr2: inactive

Results for COc1ccc(/C=C/C(=O)c2cc(Cl)cc(Cl)c2O)c(OC)c1 ?
MrgX1 allo act: inactive; MrgX1 agonist: inactive; RGS4 act: inactive; RGS4 block: inactive; MrgX1 antagonist: inactive

How did Cc1ccc(C(=O)NCC#N)cc1 do in these assays?
MrgX1 allo act: inactive; MrgX1 agonist: inactive; RGS4 act: inactive; RGS4 block: inactive; MrgX1 antagonist: inactive

How did O=C(COc1ccccc1Cl)Nc1ccc2c(c1)OCCO2 do in these assays?
MrgX1 allo act: inactive; MrgX1 agonist: inactive; RGS4 act: inactive; RGS4 block: inactive; MrgX1 antagonist: inactive

What do the screens show for `COC(=O)c1cc(C(=O)NCCC(C)C)cc([N+](=O)[O-])c1`?
MrgX1 allo act: inactive; MrgX1 agonist: inactive; RGS4 act: inactive; RGS4 block: inactive; MrgX1 antagonist: inactive

What do the screens show for `Cc1c(C)c2c(OCC(=O)O)cc3c(c2oc1=O)CCC(C)(C)O3`?
MrgX1 allo act: inactive; MrgX1 agonist: inactive; RGS4 act: inactive; RGS4 block: inactive; MrgX1 antagonist: inactive

What do the screens show for `Nc1c(Cl)cc(C2=NCCn3c2c2ccccc2[n+]3[O-])cc1Cl`?
MrgX1 allo act: inactive; MrgX1 agonist: inactive; RGS4 act: inactive; RGS4 block: inactive; MrgX1 antagonist: inactive

Results for CC(C)Sc1nc2c([nH]c3ccccc32)c(=O)n1C ?
MrgX1 allo act: inactive; MrgX1 agonist: inactive; RGS4 act: inactive; RGS4 block: inactive; MrgX1 antagonist: inactive

How did C=CCNC(=O)/C(C#N)=C/c1ccc(OS(=O)(=O)c2ccc(C)cc2)c(OC)c1 do in these assays?
MrgX1 allo act: inactive; MrgX1 agonist: inactive; RGS4 act: inactive; RGS4 block: 4.84*; MrgX1 antagonist: inactive; RGS4 block valid: 14.0%*; RGS4 uninduced: inactive; RGS4 inh ctr2: inactive

Results for CC(C)Oc1ccc(CSC(=N)N)cc1 ?
MrgX1 allo act: inactive; MrgX1 agonist: inactive; RGS4 act: inactive; RGS4 block: inactive; MrgX1 antagonist: inactive

What do the screens show for `c1ccc(CCNc2ncnc3nc[nH]c23)cc1`?
MrgX1 allo act: inactive; MrgX1 agonist: inactive; RGS4 act: inactive; RGS4 block: inactive; MrgX1 antagonist: inactive

How did COC(=O)C1=C(C)OC(N)=C(C#N)C1c1ccco1 (centres undefined) do in these assays?
MrgX1 allo act: inactive; MrgX1 agonist: inactive; RGS4 act: inactive; RGS4 block: inactive; MrgX1 antagonist: inactive

Results for CCOC(=O)C1CCN(c2ncnc3c2cnn3-c2ccc(Cl)cc2)CC1 ?
MrgX1 allo act: inactive; MrgX1 agonist: inactive; RGS4 act: inactive; RGS4 block: inactive; MrgX1 antagonist: inactive

Results for CCN(C#N)c1nc(NC(C)C)nc(NC(C)C)n1 ?
MrgX1 allo act: inactive; MrgX1 agonist: inactive; RGS4 act: inactive; RGS4 block: inactive; MrgX1 antagonist: inactive; RGS4 block valid: inactive; RGS4 uninduced: inactive; RGS4 inh ctr2: inactive

How did CC(C)(C)CC(C)(C)NCC(O)COc1c(F)cc(Br)cc1F (centres undefined) do in these assays?
MrgX1 allo act: inactive; MrgX1 agonist: inactive; MrgX1 antagonist: inactive
